# Bioassay records from PubChem.
# SENP1 FRET inh: human SENP1 catalytic domain inhibitors, primary screen, biochemical, FRET, uHTS; Sentrin-specific protease 1 (Homo sapiens), Q9P0U3; recombinant SENP1 catalytic domain, CyPet-SUMO1-YPet FRET cleavage; inhibition, % at 10 µM; 360,000 tested, 0.21% active; AID 624204, 2012;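 active = inhibition at least 30% at 10 µM, raw YFP signal under a set limit, fluorescence ratio 0.5 to 1.5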;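 also: 0% = enzyme with DMSO and 100% = no enzyme wells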
# Target sequence (Q9P0U3 419-644 limits assumed): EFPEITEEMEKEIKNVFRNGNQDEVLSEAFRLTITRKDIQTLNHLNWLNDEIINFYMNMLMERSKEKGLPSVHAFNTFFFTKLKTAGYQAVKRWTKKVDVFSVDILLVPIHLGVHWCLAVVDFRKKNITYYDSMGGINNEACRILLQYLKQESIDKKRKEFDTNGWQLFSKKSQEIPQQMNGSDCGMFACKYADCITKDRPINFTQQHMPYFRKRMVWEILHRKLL
#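 Material: hSENP1 catalytic domain, recombinant; medium: Tris pH 8 with BME, BSA, NP40 and catalase; compound: single concentration of 10 µM compound, 0.5% DMSO final; technique: FRET read of cyan and yellow fluorescence; timing: 50 min enzyme reaction, room temperature, light-protected; reagent: SFCypet-SUMO1-SFYpet substrate at 25 nM; control set: no-enzyme low, enzyme-DMSO high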
# SENP8 block-1: SENP8 protease inhibitors, primary screen, biochemical, luminescence; Sentrin-specific protease 8 (Homo sapiens), Q96LD8; purified SENP8, Z-RLRGG-aminoluciferin cleavage; inhibition, % at 10 µM; 330,000 tested, 1.2% active; AID 2540, 2010; in the data active = inhibition above about 50%
# SENP7 inh: SENP7 protease inhibitors, primary screen, biochemical, luminescence, uHTS. 330,000 tested, 1.5% active. Sentrin-specific protease 7 (Homo sapiens), Q9BQF6. recombinant SENP7, Z-RLRGG-aminoluciferin luminescence, 40 min. inhibition, % at 5 µM. AID 434973, 2010;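 active = inhibition above about 50% at the single test dose, limit read from the data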;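 also: plate controls were DMSO with enzyme for no effect and no enzyme buffer wells for full effect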
# SENP6 block: SENP6 protease inhibitors, primary screen, biochemical, luminescence, uHTS | Recombinant SENP6 catalytic domain, aminoluciferin luminescence | AID 2599, 2010 | inhibition, % at 10 µM | Sentrin-specific protease 6 (Homo sapiens), Q9GZR1 | 330,000 tested, 1.8% active;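 active = inhibition above about 50% at the single tested dose, limit read from the data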;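 also: plate controls were DMSO wells with enzyme for no effect and DMSO wells lacking enzyme for full effect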
# UCH37 inh: inhibitors of human UCH37 deubiquitinase, primary screen, biochemical, Ub-AMC cleavage, fluorescence; AID 588478, 2011; 330,000 tested, 0.33% active; purified proteasome/UCH37; inhibition, % (no concentration beside the values);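 active = mean inhibition over replicate wells above about 20%, limit read from the data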;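 also: 0% = compound-free wells with enzyme and 100% = wells lacking proteasome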
#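 Material: Human UCH37 enzyme supplied as purified proteasome complex | Schedule: 30 min compound-proteasome preincubation then 25 min substrate reaction, room temperature | Detection: AMC fluorescence from Ub-AMC cleavage, excitation 355 nm, emission 460 nm | Benchmarks: Wells without proteasome as full block, compound-free enzyme plus substrate as uninhibited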
# SENP8 block-2: human SENP8 protease inhibitors, primary screen, biochemical, fluorescence, Nedd8 protein substrate, uHTS; AID 602440, 2012; recombinant SENP8; 360,000 tested, 0.64% active; inhibition, % at 20 µM; Sentrin-specific protease 8 (Homo sapiens), Q96LD8; in the data active = inhibition mostly above about 40%, no sharp cut-off; inactive = mostly below about 27%
# SENP8 confirm: SENP8 protease inhibitors, retest, confirmation, biochemical, luminescence, single concentration; Recombinant SENP8, Z-RLRGG-aminoluciferin luminescence, 60 min; inhibition, % at 12.5 µM; shares compounds with SENP7 inh; 6,200 tested, 40% active;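 active = mean inhibition across replicates above about 50%, limit read from the data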
# SENP6 confirm: SENP6 protease inhibitors, confirmation, biochemical, luminescence, single concentration; recombinant SENP6, Z-RLRGG-aminoluciferin luminescence; inhibition, % at 12.5 µM; shares compounds with SENP7 inh; AID 488915, 2010; 6,200 tested, 58% active
# SENP7 confirm: SENP7 protease inhibitors, retest, confirmation, biochemical, luminescence, single concentration; shares compounds with SENP7 inh; recombinant SENP7, Z-RLRGG-aminoluciferin luminescence, 40 min; inhibition, % at 12.5 µM; 6,200 tested, 69% active; AID 488917, 2010
# Casp3 select: caspase-3 protease inhibitors, confirmation, selectivity assay for SENP inhibitor project, biochemical, single concentration; shares compounds with SENP7 inh; purified caspase-3, Z-DEVD-aminoluciferin luminescence, 60 min; inhibition, % at 12.5 µM; 6,200 tested, 60% active;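 active = mean inhibition above about 50%, limit read from the data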;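 also: plate controls were enzyme with DMSO for no effect and wells without caspase-3 for full effect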
# Target sequence (P42574 28-227 limits assumed): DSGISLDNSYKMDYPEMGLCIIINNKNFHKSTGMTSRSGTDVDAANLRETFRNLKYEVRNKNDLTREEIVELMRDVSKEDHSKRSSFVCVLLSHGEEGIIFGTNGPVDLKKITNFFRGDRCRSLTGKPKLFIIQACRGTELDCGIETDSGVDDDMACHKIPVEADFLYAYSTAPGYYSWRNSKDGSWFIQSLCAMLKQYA
# Luc interf: counter-screen for SENP inhibitors: luminescence interference | Pre-incubated SENP8/Z-RLRGG-aminoluciferin, luciferase luminescence interference | 6,200 tested, 39% active | AID 488919 | inhibition, % at 12.5 µM | shares compounds with SENP7 inh;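 active = mean inhibition above about 50% when retested at one dose, limit read from the data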;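 also: plate controls were DMSO wells with completed reaction for no effect and substrate without enzyme for full effect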
# An asterisk follows results filed as active; i = inactive; nt = not tested or not shown. Shown are actives, neighbours in structure and some others; about 2.6% of the full set was active somewhere.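 The calls were made as follows, unless noted: active = mean inhibition above about 50% in the one-dose retest (limit read from the data); inactive = the rest.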
SMILES,SENP1 FRET inh,SENP8 block-1,SENP7 inh,SENP6 block,UCH37 inh,SENP8 block-2,SENP8 confirm,SENP6 confirm,SENP7 confirm,Casp3 select,Luc interf
CCCCSC(=O)Nc1ccccc1,1,52*,71*,80*,1,25,48,73*,90*,65*,55*
O=C(CCCC(=O)Nc1ccc(Br)cc1)NN=Cc1ccccc1,nt,nt,nt,nt,4,nt,nt,nt,nt,nt,nt
COc1ccc(C=NNC(=O)c2ccc(N(C)S(=O)(=O)c3ccccc3)cc2)cc1,nt,nt,nt,nt,5,nt,nt,nt,nt,nt,nt
Cc1sc(NC(=O)/C=C/c2ccco2)c(C(=O)O)c1C,5,50,16,73*,15,14,72*,69*,88*,85*,48
COc1ccc(O)c(C=NNC(=O)c2cc(=O)[nH]c3ccccc23)c1,nt,nt,nt,nt,10,nt,nt,nt,nt,nt,nt
Cc1ccc2nc(-c3cccc(N)c3)oc2c1,2,95*,98*,95*,-171,-261,33,97*,102*,95*,94*
O=C(CN1CCOCC1)Nc1ccc(Br)cc1,1,-10,3,0,1,-2,nt,nt,nt,nt,nt
Cc1c(C=NN2C(=O)C3C4C=CC(C4)C3C2=O)c2ccccc2n1C (centres undefined),nt,nt,nt,nt,7,nt,nt,nt,nt,nt,nt
CN(C)C=Nc1nc2nccc(-c3cccs3)n2n1,nt,nt,nt,nt,i,nt,nt,nt,nt,nt,nt
Cc1ccc(C(=O)ON=Cc2ccc(N(C)C)cc2)cc1,nt,nt,nt,nt,-59,nt,nt,nt,nt,nt,nt
CN(C(=O)c1cc(C(=O)N(C)c2ccccc2)cc([N+](=O)[O-])c1)c1ccccc1,0,-6,-3,15,2,31,nt,nt,nt,nt,nt
CCCc1[nH]n(-c2ccc([N+](=O)[O-])cc2)c(=O)c1C=NCCN1CCNCC1,nt,84*,87*,92*,10,nt,78*,50*,57*,85*,69*
O=C(NCc1ccccc1)c1c(F)c(F)c(F)c(F)c1F,0,52*,9,-1,-1,16,-3,0,-5,-1,-3
O=C1c2ccccc2C(=O)C1c1nccc2ccccc12,-13,59*,96*,97*,0,34,87*,81*,98*,92*,29
C#CCNC(=O)C1=C[C@H](c2ccc(Br)cc2)[C@@H](CCCO)[C@H](OCC)O1,2,4,6,3,0,6,nt,nt,nt,nt,nt
Cc1ccc(OCC(=O)NN=Cc2c(C)n(C)c3ccccc23)c([N+](=O)[O-])c1,nt,nt,nt,nt,3,nt,nt,nt,nt,nt,nt
COc1cccc(NC(=O)Nc2ccccc2C(N)=O)c1,2,61*,82*,74*,4,-46,70*,68*,90*,85*,77*
Oc1ccc(N=Nc2n[nH]c(-c3ccccc3)n2)cc1,3,96*,98*,94*,14,20,98*,98*,102*,98*,98*
Cc1cc(C)cc(N=C2NC(=O)/C(=C/c3cccs3)S2)c1,1,-4,4,5,2,22,nt,nt,nt,nt,nt
Cc1ccc(C(=O)Nc2ccc3c(c2)OCO3)cc1Cl,0,-11,51*,5,nt,0,-3,0,61*,36,-1
